Results gathered from unrelated publications.
Each line is one published result; the experiments were not run side by side.
Transmembrane protease serine 6: Transmembrane protease serine 6 (Homo sapiens, UniProt Q8IU80)
Palmitoyl-protein thioesterase 1: Palmitoyl-protein thioesterase 1 (Homo sapiens, UniProt P50897)

SMILES | target | test | conditions | measurement | value
CCCC[C@H](NC(=O)[C@H](Cc1cscn1)NC(=O)CCc1ccccc1)C(=O)N[C@@H](CCCNC(=N)N)C(=O)c1nc2ccccc2s1 | Transmembrane protease serine 6 | enzyme activity, inhibitor | 0.1 µM | remaining activity | 22%
COc1cc(-c2cncc3c2CN(C)Cc2cc(N4CCNCC4)ccc2-3)cc(OC)c1OC | Protein kinase C delta type (PRKCD, Homo sapiens, UniProt Q05655) | enzyme activity, inhibitor | 1 µM | remaining activity | 104%
C=CC(=O)N1CCC(COCC(=O)N2CCN(c3nc(-c4cnc(N)nc4C(F)F)nc(N4CCOC[C@@H]4C)n3)CC2)CC1 | Mitogen-activated protein kinase 4 (MAPK4, Homo sapiens, UniProt P31152) | binding, competition with immobilised ligand | 1 µM | remaining binding | 100%
O=C(CCCN1CC=C(n2c(=O)[nH]c3ccccc32)CC1)c1ccc(F)cc1 | Palmitoyl-protein thioesterase 1 | enzyme activity, inhibitor | 125 µM | inhibition | 1.07%
CC[C@@H](C)[C@H](NC(=O)[C@H](Cc1cscn1)NC(=O)CCc1ccccc1)C(=O)N[C@@H](CCCNC(=N)N)C(=O)c1nc2ccccc2s1 | Transmembrane protease serine 6 | enzyme activity, inhibitor | 0.1 µM | remaining activity | 1%
CNc1ncc2c(/C=C/C(=O)N3CCC(OC)CC3)nn(Cc3cccc(C(F)(F)F)c3)c2n1 | Ribosomal protein S6 kinase alpha-2 (RPS6KA2, Homo sapiens, UniProt Q15349) | enzyme activity, inhibitor, radiometric | 1 µM | remaining activity | 86%
CCCCC/C=C\C/C=C\CCCCCCCC(=O)O | Palmitoyl-protein thioesterase 1 | enzyme activity, inhibitor | 156 µM | inhibition | 40.4%
N=C(N)NCCC[C@H](NC(=O)C1(NC(=O)[C@H](Cc2cscn2)NC(=O)CCc2ccccc2)CC1)C(=O)c1nc2ccccc2s1 | Transmembrane protease serine 6 | enzyme activity, inhibitor | 0.1 µM | remaining activity | 60%
O=C1OCCN1/N=C/c1ccc([N+](=O)[O-])o1 | Palmitoyl-protein thioesterase 1 | enzyme activity, inhibitor | 125 µM | inhibition | 29%
Cc1cc([C@@H](C)Nc2ccccc2C(=O)O)c2nc(N3CCC(F)(F)CC3)c(C#N)c(=O)n2c1 | SRSF protein kinase 3 (SRPK3, Homo sapiens, UniProt Q9UPE1) | binding, competition with immobilised ligand | 1 µM | remaining binding | 77%
NCCCCCC(=O)O | Palmitoyl-protein thioesterase 1 | enzyme activity, inhibitor | 312 µM | inhibition | 17.1%
CC(C)[C@@H](NC(=O)[C@H](Cc1cscn1)NC(=O)CCc1ccccc1)C(=O)N[C@@H](CCCNC(=N)N)C(=O)c1nc2ccccc2s1 | Transmembrane protease serine 6 | enzyme activity, inhibitor | 0.1 µM | remaining activity | 68%
